Assay outcomes deposited in PubChem by Sanford-Burnham Center for Chemical Genomics.
FLuc stim CS: affects firefly luciferase, flagging false hits in luciferase stimulation screens | 200,000 tested, under 10 active | P08659 | ATPlite luciferase biochemical, luminescence, 10 min; 0 = ATP-free wells, 1 = DMSO control | activation factor at 10 µM;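 active = luciferase activation factor, scaled between plate controls, of at least 2 with compound at 10 µM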
Target sequence (P08659 whole entry, looked up): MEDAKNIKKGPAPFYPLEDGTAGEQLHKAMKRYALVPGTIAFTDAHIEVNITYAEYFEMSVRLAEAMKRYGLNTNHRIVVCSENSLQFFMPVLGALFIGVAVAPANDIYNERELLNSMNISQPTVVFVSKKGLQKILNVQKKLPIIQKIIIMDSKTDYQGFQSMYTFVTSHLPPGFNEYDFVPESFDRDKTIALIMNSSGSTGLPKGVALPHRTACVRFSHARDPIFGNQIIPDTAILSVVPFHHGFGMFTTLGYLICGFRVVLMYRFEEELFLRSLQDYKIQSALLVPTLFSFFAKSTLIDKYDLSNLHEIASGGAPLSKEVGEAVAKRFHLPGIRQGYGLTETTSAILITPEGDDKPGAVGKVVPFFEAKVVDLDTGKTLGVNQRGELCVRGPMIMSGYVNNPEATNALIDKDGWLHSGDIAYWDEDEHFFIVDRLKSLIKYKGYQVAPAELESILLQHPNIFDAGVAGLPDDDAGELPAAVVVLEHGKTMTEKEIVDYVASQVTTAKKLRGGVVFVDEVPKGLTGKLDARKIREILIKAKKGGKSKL
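System: Luciferase/luciferin detection reagent, cell-free biochemical luciferase assay | Medium: PBS buffer for ATP | Dosing: Test compounds dosed from 2 mM stocks in 100% DMSO | Timing: 10 min at ambient temperature | Signal: Luminescence measurement of luciferase light output | Evaluation: Luciferase activation, seen as luminescence increase over controls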
FLuc inhib CS: inhibits firefly luciferase, flagging false hits in luciferase inhibition screens; P08659; ATPLite firefly luciferase biochemical luminescence, 10 min; inhibition, % at 10 µM; 200,000 tested, 1.5% active; AID 1006;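 active = inhibition above about 50% when tested at 10 µM, limit read from the data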
C8 TRAIL sens: sensitizes caspase-8 expressing cells to TRAIL | NB7+C8 cells + TRAIL, ATPlite viability luminescence | inhibition (viability loss, TRAIL sensitization), % at 10 µM | 360,000 tested, 1% active | AID 624354;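 active = compounds causing at least 50% loss of cell viability in the single-dose screen, relative to plate controls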
PPC-1+TRAIL kill: PPC-1 cancer cell killing with TRAIL present; 220,000 tested, 0.41% active; cell killing (% activity), % at 4 µM or 5 µM; AID 1443; PPC-1 cells + TRAIL, ATPLite viability luminescence;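 active = cell killing above 50% in the first pass at 4 µM, then a duplicate retest at 5 µM averaging 50% or more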
Numbers stand for hits; n = inactive; x = no result given. Sampled rows, rich in hits. Any-hit rate of the full collection: about 1.5%.

SMILES	FLuc stim CS	FLuc inhib CS	C8 TRAIL sens	PPC-1+TRAIL kill
COc1cc(SC)ccc1C(=O)Nc1ccc(C)cc1	n	54	n	n
CCn1c(C)nc2cc(C(=O)NN=Cc3ccccc3OC(F)F)ccc21	x	x	n	x
CN=c1scc(-c2ccc(F)cc2)n1/N=C/c1ccc(O)c(O)c1	n	90	74	n
Cc1ccc(OCC(=O)N2CCc3ccccc32)cc1	n	78	n	n
OCC1(Cc2ccccc2F)CCCN(CCc2ccccc2)C1 (centres undefined)	x	x	n	x
Cc1cccc(C)c1NC(=O)C1CCN(S(C)(=O)=O)CC1	x	x	50.7	x
CCCNC(=O)N[C@H]1C=C[C@H](CC(=O)NC2CCCCC2)O[C@@H]1CO	x	x	n	x
Cc1ccc(/C(N)=N/OC(=O)c2cccs2)cc1	n	74.5	n	n
CCO/C(=C/c1sc2ccc(OC)cc2[n+]1CCCS(=O)(=O)[O-])CC	n	n	n	n
Oc1cc(O)cc(-c2cc3ccc(O)cc3o2)c1	x	x	n	x
O=C(Nc1ccc(NC(=O)c2ccc3c(c2)OCCO3)cc1)c1ccccc1	x	x	n	x
CCn1nc(C(=O)NCCc2ccc(S(N)(=O)=O)cc2)c2ccccc2c1=O	n	n	47.2	n
COc1ccc(Br)cc1CN(C)CC(=O)NCc1ccc(F)cc1	x	x	n	x
CN(C)c1ccc(C=Cc2cnccn2)cc1	x	x	79.8	x
COc1cc2sc3ccc(-c4ccc(CN5CCOCC5)cc4)cc3c(=O)c2cc1OC	x	x	53	x
CCN(CC)CCc1nc(-c2ccccc2)no1	x	x	n	x
CCOC(=O)c1c(CSC(=N)N)n(-c2ccc(C)cc2)c2cc(Br)c(OC(C)=O)cc12	n	n	93	n
COc1ccc(-c2nnc(SCC(=O)c3cc(C)n(Cc4cccs4)c3C)o2)cc1	n	n	n	n
COCCCNc1nc2c(-c3cccc(C)c3)nnn2c2ccccc12	n	n	n	n
CCOc1ccc(-c2ccc(SCc3ccccn3)nn2)cc1	n	n	n	n
O=C(Nc1cccc([N+](=O)[O-])c1)c1ccc2ccccc2c1O	x	x	54	n
CC(=O)c1ccc(Nc2ccc(-c3ccccc3F)nn2)cc1	n	58	n	n
COc1ccc(N2C(N)=NC(N)=NC2(C)C)cc1	n	n	82	n
CN(C)CCNCCCNc1c2ccccc2nc2cccc([N+](=O)[O-])c12	x	x	61.1	x
CC(=O)Nc1sc(NC(=O)c2ccccc2)nc1-c1cccs1	n	n	n	n
SMILES	FLuc stim CS	FLuc inhib CS	C8 TRAIL sens	PPC-1+TRAIL kill
CCOC(=O)CSc1nnc(CNC(=O)c2cc(OC)c(OC)c(OC)c2)n1C	n	n	n	n
NC(=O)c1cn(-c2ccccc2)nc1-c1cccnc1	n	n	n	n
CC(C)c1ccc(/C=c2\sc3n(c2=O)C(N)=C(C#N)C(c2ccc(C(C)C)cc2)C=3C(N)=O)cc1 (centres undefined)	x	x	63	x
O=C1C(Br)=C(c2ccccc2)C(c2ccccc2)=C1c1ccccc1	x	x	82.5	x
CCCC(=O)Nc1ccc(C(=O)n2nnc3ccccc32)cc1	n	n	n	n
COc1ccc(CN2CCCC(N3CCN(c4cccc(Cl)c4)CC3)C2)cc1OC (centres undefined)	x	x	n	x
CN(C)S(=O)(=O)c1cc(NC(=O)CN2CCCc3ccccc32)ccc1Cl	n	n	n	n
Cc1cc(C)nc(SCc2cc(=O)c(OC(=O)c3ccco3)co2)n1	n	n	n	n
CCc1nc(N2CCN(C(=O)CCl)CC2)c2c3c(sc2n1)CC(C)CC3 (centres undefined)	x	x	87	x
Cc1cccc(-n2ncc3c(NC(C)C)ncnc32)c1	n	63	66	n
CCCCOc1cccc(-c2cc(C(=O)NNC(=S)NCC)c3ccccc3n2)c1	n	n	n	n
CCN(CC)c1ccc(NC(=O)c2ccc(Br)o2)cc1	n	52.8	n	n
COc1ccc(N2Cc3ccc(OC)c(OC)c3C2=O)cc1	x	x	50.9	x
Cc1cccc(C2N(c3ccc(F)cc3)C(=O)C3CCCN32)c1 (centres undefined)	x	x	n	x
Cc1ccc(/C(N)=N/OC(=O)c2ccc(C)cc2Cl)cc1	n	73.4	70.5	62.1
Clc1ccc(Cn2ccc(-c3ccc4c(c3)OCO4)n2)cc1Cl	n	n	n	n
CCOc1ccc(N2C(N)=NC(N)=NC2(C)C)cc1	n	n	75	n
C(=N\c1nc2ccccc2n1CCN1CCCCC1)/c1cccs1	n	n	n	n
O=S(=O)(c1ccc(Br)cc1)N1CCN(c2ccc3nnc(-c4ccccc4)n3n2)CC1	n	n	50.9	n
CCc1nnc(NS(=O)(=O)c2ccc(NCc3cc(Cl)cc(Cl)c3O)cc2)s1	x	x	n	x
Cc1cc(Nc2ccc(C)c(C)c2)c2ccccc2n1	x	x	n	x
CCOC(=O)c1c2c(n(Cc3ccccc3)c1C)C(=O)C(=O)c1ccccc1-2	x	x	93	x
Clc1ccc2nc(-c3ccc(Br)s3)cn2c1	n	78.5	58.8	n
O=C(/C=C/c1c(F)cccc1Cl)Nc1nc2ccccc2[nH]1	n	n	n	n
COc1ccccc1/C=C/C(=O)OCc1nc2ccccc2c(=O)[nH]1	n	n	n	n
SMILES	FLuc stim CS	FLuc inhib CS	C8 TRAIL sens	PPC-1+TRAIL kill
O=C(O)COn1c(-c2ccc(Cl)cc2)nc2ccc(Cl)cc21	n	n	n	n
CN(C)CCCNc1c2c(nc3ccccc13)CCC2	x	x	n	x
COc1ccc(N=C(C)C2=C(O)c3ccccc3C2=O)cc1	n	81	70	63
CCOC(=O)c1sc(/N=C/c2ccc(O)cc2O)cc1C	n	86	n	n
COc1ccc(/C=C/C(=O)Nc2cc(C)nn2-c2nc3ccccc3[nH]2)cc1	n	66.9	71.2	n
COc1ccc(C[C@@H]2OC3(C=CC(=O)C=C3)O[C@H]2Cc2ccc(OC)cc2)cc1	x	x	93	x
CCCOC(=O)Nc1ccc(N2CCCCC2)cc1	n	59	n	n
COC(=O)c1cc(-c2ccc3c(c2)OCO3)nc2ccccc12	n	n	n	n
CC(Sc1nnc(-c2cccs2)n1-c1ccccc1)C(=O)NCc1ccc2c(c1)OCO2 (centres undefined)	n	n	n	n
COC(=O)c1nn(-c2ccc(-c3ccccc3)cc2)cc1O	n	80	58	n
CCOc1ccccc1C(=O)NN1C(=O)C2CCCCC2C1=O (centres undefined)	n	n	n	n
Cc1cc(C)n(-c2nnc(NC(C)(C)C)nn2)n1	n	53.3	n	n
NCc1csc(Nc2cc(Oc3ccccc3)ncn2)n1	x	x	n	x
COc1cc(CNCCc2ccc(S(N)(=O)=O)cc2)ccc1OCc1ccc(Cl)cc1	n	n	n	n
CS(=O)(=O)N(Cc1ccc(Cl)cc1)c1ccc(C(=O)N/N=C/c2cc3ccccc3nc2Cl)cc1	n	n	n	n
Clc1ccc(-n2cnnn2)cc1	n	n	n	n
CSc1ccccc1C(=O)N(C)C(c1ccccc1)c1ccccc1	x	x	n	x
CC(C)CC(N)c1csc(NC(=O)Nc2ccccc2Cc2ccccc2)n1 (centres undefined)	x	x	n	x
CSc1nc2ncncc2[nH]1	x	x	n	x
O=C(N/N=C1\C/C(=N\NC(=O)c2ccncc2)c2ccccc21)c1ccncc1	n	69.1	n	n
CC(C)(C)c1ccc(C(=O)N/N=C/c2ccccn2)cc1	x	x	n	x
O=C(OCc1ccccc1)N(CCCCN(CCCNCc1ccccc1)C(=O)OCc1ccccc1)CCCNCc1ccccc1	x	x	96	x
